Screening data from PubChem BioAssay.
Hits are enriched below; roughly 2% of the tested compounds scored in any of these assays.
NR2E3 ag-1: human photoreceptor-specific nuclear receptor agonism | 360,000 tested, 0.35% active | CHO-S Gal4-NCOR/VP16-NR2E3 two-hybrid, luciferase | Q9Y5X4 | inhibition of corepressor binding, % at 3.98 µM;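 active = inhibition above the mean of all tested compounds plus 3 SD, cut at about 70% in these data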;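 also: 0% = DMSO with NR2E3 transfected cells and 100% = cells lacking NR2E3 construct; higher means lower luciferase signal from less NR2E3 corepressor binding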
Target sequence (Q9Y5X4 whole entry, looked up, the tested form may be a part): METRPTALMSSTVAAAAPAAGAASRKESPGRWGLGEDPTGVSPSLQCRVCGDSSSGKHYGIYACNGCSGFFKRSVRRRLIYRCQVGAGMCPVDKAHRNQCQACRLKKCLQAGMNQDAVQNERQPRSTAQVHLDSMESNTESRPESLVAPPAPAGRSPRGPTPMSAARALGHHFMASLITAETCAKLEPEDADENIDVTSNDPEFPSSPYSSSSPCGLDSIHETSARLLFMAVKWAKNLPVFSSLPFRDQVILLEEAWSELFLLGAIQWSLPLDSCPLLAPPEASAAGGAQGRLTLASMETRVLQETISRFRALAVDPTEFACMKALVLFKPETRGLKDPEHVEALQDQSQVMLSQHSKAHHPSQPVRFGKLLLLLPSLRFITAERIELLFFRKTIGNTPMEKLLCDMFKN
HIF activator: HIF pathway transcriptional activation; 300,000 tested, 0.32% active; U2OS HRE-luciferase reporter, luminescence; normalized: DMSO 0%, desferrioxamine 100%; activation, % at 7.5 µM (by protocol);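 active = mean activation of at least 10% of the iron chelator positive control signal, with at least half of replicates also reaching 10%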
NR2E3 ag-2: agonists of human nuclear receptor NR2E3; Q9Y5X4; GST-NR2E3/biotin-RetCOR TR-FRET, 1536-well; inhibition of corepressor binding, % at 4.78 µM; 320,000 tested, 0.12% active; AID 2300;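 active = percent inhibition above the cutoff of mean plus 3 SD of all tested compounds, set per screening campaign, cut at about 20% in these data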;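 also: 0% = DMSO wells and 100% = biotin wells as full block of FRET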
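System: GST-tagged NR2E3 plus biotinylated RetCOR corepressor; Amount: 1.35 nM GST-tagged NR2E3 final; Dosing: single nominal compound dose of 4.8 µM; Schedule: 5 h incubation at 4 °C; Technique: TR-FRET with europium anti-GST and streptavidin-D2, 340 nm excitation; Controls: biotin wells as high control, 0.6% DMSO wells as low control.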
TROY NFkB inh: blocks TROY-dependent signaling in reporter cells; inhibition, % at 10 µM; Q293 LMP1-TROYcd NF-kB luciferase reporter, 4 h; 360,000 tested, 0.98% active;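 active = compounds whose plate-normalised and pattern-corrected inhibition of the luciferase reporter signal at the single screening dose is 50% or more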
LMP1 NFkB inh: reduces LMP1-driven NF-kappaB luciferase signal; LMP1-induced NF-kappaB luciferase reporter cells, luminescence; inhibition, % at 12.5 µM; 350,000 tested, 0.69% active; in the data active = inhibition above about 41%;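 also: 0% = neutral control wells and 100% = reference inhibitor control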
NR2E3 ag conf: confirmation of human NR2E3 agonists | 2,300 tested, 51% active | shares compounds with NR2E3 ag-1 | inhibition, % at 3.98 µM | CHO-S mammalian two-hybrid NR2E3-NCOR, luciferase luminescence | AID 624378;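 active = average inhibition above a cutoff equal to the mean inhibition of all tested compounds plus one SD, cut at about 70% in these data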;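 also: 0% = DMSO in NR2E3 cells and 100% = DMSO in cells lacking NR2E3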
GAL4-VP16 luc: GAL4-VP16 reporter inhibition in NR2E3 agonist counterscreen; shares compounds with NR2E3 ag-1; CHO-S GAL4-VP16 luciferase reporter, luminescence; inhibition, % at 3.98 µM; 2,300 tested, 29% active;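 active = mean inhibition above a cutoff equal to the average over all tested compounds plus one standard deviation, cut at about 70% in these data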;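 also: luciferase from a UAS reporter driven by GAL4-VP16 transactivation; 0% = DMSO with VP16-transfected cells and 100% = DMSO with cells lacking VP16; higher means less reporter light so more repression of VP16 activity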
* marks the source's active call; other numbers are inactive results; ? = inconclusive; . = not tested or not shown.

SMILES	NR2E3 ag-1	HIF activator	NR2E3 ag-2	TROY NFkB inh	LMP1 NFkB inh	NR2E3 ag conf	GAL4-VP16 luc
O=C(NCCC1=CCCCC1)c1ccc(Cl)c(S(=O)(=O)N2CCCCC2)c1	51	1	-1	-6	6	21	-3
CC(C)Cn1c(N)c(C(=O)COC(=O)/C=C/c2ccccc2)c(=O)n(C)c1=O	74*	0	7	32	28	26	56
CC1CCCN(C(=O)Cn2nnc(-c3ccc([N+](=O)[O-])cc3)n2)C1 (stereo not drawn)	-10	0	1	-4	-12	.	.
Cc1cccc(NC(=O)CNC(=O)c2ccccc2Cl)n1	-14	0	-1	-14	-9	.	.
CCOc1ccc(C(=O)O/N=C(\N)c2ccccn2)cc1	52	-42	.	87*	88*	-58	-126
COc1ccc2nc(NC(=O)C3CCCN(S(=O)(=O)c4cccs4)C3)sc2c1 (stereo not drawn)	-10	0	0	22	-15	.	.
CC(OCC(O)CN1CCN(S(=O)(=O)c2ccc(Cl)cc2)CC1)c1ccc(Cl)cc1 (stereo not drawn)	51	.	.	19	-5	59	45
CC(=O)Nc1ccc(SCC(=O)c2cc(C)n(-c3ccccc3)c2C)cc1	56	-3	0	44	13	64	-8
O=[N+]([O-])c1ccc2c(c1)ncn2CCc1ccccc1	76*	0	.	-7	1	-8	-11
O=C(CCCCCl)Nc1c2c(nc3ccccc13)CCC2	6	1	-2	1	5	.	.
COc1cc(C2CC(=O)c3c([nH]c(C(=O)OCCOC(C)C)c3C)C2)cc(OC)c1OC (stereo not drawn)	53	0	3	41	17	53	56
Clc1ccc(-c2nnc(CSc3nnc(-c4cccs4)n3Cc3ccccc3)o2)cc1	74*	0	0	48	24	88*	74*
CCOC(=O)c1cnc(-n2nc(C)cc2C)nc1Nc1ccc(OC)cc1	17	2	-6	1	14	.	.
O=C(NCc1ccco1)c1cc(Cl)nc(Cl)c1	-13	-1	-1	3	-8	.	.
O=C(Nc1ccc(F)cc1F)N1CCCN(c2ccc(C(F)(F)F)cn2)CC1	21	0	0	12	2	.	.
COc1ccccc1CNc1nc(Nc2ccccc2OC)c2sccc2n1	57	.	.	21	.	54	43
Nc1nc(-c2ccccc2)nn1C(=O)Cc1ccccc1	82*	1	3	-14	-6	1	-3
O=C(Nc1ccc(Br)cc1)c1ccc(F)c(S(=O)(=O)NCc2cccs2)c1	83*	-1	1	41	29	97*	82*
Fc1ccc(Nc2nc(NCc3ccccc3)nc3ccsc23)cc1	55	.	.	-1	.	59	41
CCCCC[C@@H]1C=C(C(=O)O)[C@H](c2ccc(CC)cc2)N1S(=O)(=O)c1ccc(C)cc1	52	.	.	17	-5	-1	11
O=C(Nc1cc(C(F)(F)F)ccc1N1CCOCC1)c1ccco1	103*	0	0	6	-1	-1	2
COc1ccc(/C=N/NC2=NCCCCC2)c(OC)c1	-7	0	-2	6	-7	.	.
Nc1cc2c3c(cccc3c1)C(=O)N(CCN1CCCC1)C2=O	-41	?	-12	-12	-13	.	.
Cc1ccc2nc(-c3ccc4c(c3)NC(=O)CO4)cn2c1	-65	2	-2	6	1	.	.
COc1ccc(/C=N/Nc2nnc(C)n2N)cc1OC(C)=O	-36	0	-2	16	-4	.	.
SMILES	NR2E3 ag-1	HIF activator	NR2E3 ag-2	TROY NFkB inh	LMP1 NFkB inh	NR2E3 ag conf	GAL4-VP16 luc
N=c1n(Cc2ccc(Cl)cc2)c2ccccc2n1CC(O)COc1ccccc1 (stereo not drawn)	17	0	-1	6	-51	.	.
COc1cnc(-c2ccccn2)nc1N(C)C	63	78*	1	-1	2	52	-13
COc1ccc(CCNc2ccc(N3C(=O)CC(C)C3=O)cc2[N+](=O)[O-])cc1OC (stereo not drawn)	75*	1	2	16	28	57	73*
COc1cnc(-c2ccccn2)nc1Sc1ccccc1Cl	91*	1	-5	3	?	90*	25
CC[C@@H](C(=O)[C@@H](C)[C@@H](O)[C@H](C)[C@@H]1O[C@@H]([C@@H](CC)C(=O)O)CC[C@@H]1C)[C@H]1O[C@]2(C=C[C@@H](O)[C@]3(CC[C@@](C)([C@H]4CC[C@](O)(CC)[C@H](C)O4)O3)O2)[C@H](C)C[C@@H]1C	102*	.	.	51*	-4	100*	84*
O=C(Cn1cnc2ccccc2c1=O)c1ccccc1	-19	1	-1	-28	0	.	.
CCOC(=O)c1cnc(-n2nc(C)cc2C)nc1NCCc1ccccc1	86*	1	3	4	19	12	-7
C#Cc1cccc(Nc2nc(NCc3ccccc3)nc3ccsc23)c1	61	.	.	4	.	84*	44
OC1(c2ccc(OC(F)F)cc2)CSC(=Nc2cccnc2)N1C1CC1 (stereo not drawn)	69	0	1	2	21	70	60
COc1cccc2c1OC[C@@H](CO)[C@H]2N(C)C(=O)Nc1ccc(Cl)cc1Cl	49	-1	3	15	13	11	30
CC(C)CNC(=S)N1CCC(c2nc(-c3ccc(F)cc3)no2)CC1	67	.	0	27	11	88*	67
Cc1ccc(Nc2nc(N)c([N+](=O)[O-])c(N3CCC(C)CC3)n2)cc1C	-14	0	0	30	-28	.	.
COc1cccc(C2C(C(=O)c3cc4cccc(OC)c4o3)=C(O)C(=O)N2c2cc(C)on2)c1OC (stereo not drawn)	-52	0	14	-2	1	.	.
O=C(O)c1ccc(S(=O)(=O)/N=C2\C=C(Nc3ccccc3F)C(=O)c3ccccc32)cc1	104*	-1	9	49	-14	100*	47
CC1(Cc2ccc(F)c(Cl)c2)C(=O)Nc2c(Cl)cccc21 (stereo not drawn)	-1	.	.	8	.	.	.
CSc1ccc(S(=O)(=O)Nc2ccc(N3CCOCC3)c(Cl)c2)cc1	69	0	-2	15	-2	45	63
CC(C)(C)c1ccc(-c2noc(CCC(=O)NCc3ccco3)n2)cc1	77*	0	4	-8	-10	74*	79*
Cc1ccc(NNC(=O)C(=O)N2CCCCC2)cc1	57	-1	2	6	-16	37	24
